Tests used:
[1] = system: Keratinocyte; test: Induction of proimflammatory activity in human primary epidermal keratinocytes assessed as TNFalpha release after 6 hrs relative to ingenol 3-angelate; assay type: functional
Procedure, shortened: (§1)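 Adult log-phase primary epidermal keratinocytes were seeded at 10,000 cells/well. Cells were incubated with titrated compound for 6 h at 37 °C in 5% CO2. Secreted TNFα was measured by Meso Scale 4-spot cytokine plates. EC50 and Emax were referenced to the maximal response of ingenol 3-angelate.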

[2] = biological target: Protein kinase C delta type (Homo sapiens, UniProt Q05655); test: Activation of PKCdelta (unknown origin) after 40 mins
Procedure, shortened: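 In vitro PKCδ phosphorylation of a PKC peptide substrate, with 0.05 mg/mL phosphatidylserine and no diacylglycerol. Compounds were tested as a twelve-point semilog dilution series starting at 10 µM. The reaction was started with ATP and run 40 min at room temperature.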

[3] = system: Keratinocyte; test: Induction of proimflammatory activity in human primary epidermal keratinocytes assessed as IL-8 release after 6 hrs relative to ingenol 3-angelate; assay type: functional
Procedure, shortened: as §1, with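 “IL8” for “TNFα”, “plates or by HTRF.” for “plates.”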

[4] = Immunostimulatory activity in polymorphonuclear leukocytes (unknown origin) assessed as induction of oxidative burst after 40 mins by fluorescence assay relative to ingenol 3-angelate; assay type: functional
Procedure, shortened: (§2)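 PMN were isolated from fresh buffy coats. Cells were incubated 40 min at ambient temperature with titrated compound (top concentration 10 µM) pre-mixed with hydroethidine. Respiratory burst was read as fluorescence at ex 485/em 579 nm. EC50 is the concentration giving 50% of the maximum effect of ingenol 3-angelate; Emax is the maximal response relative to it.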

[5] = Immunostimulatory activity in polymorphonuclear leukocytes (unknown origin) assessed as induction of oxidative burst after 40 mins by fluorescence assay; assay type: functional, cell-based; procedure, shortened: as §2
[6] = system: Keratinocyte; test: Induction of proimflammatory activity in human primary epidermal keratinocytes assessed as TNFalpha release after 6 hrs; assay type: functional, cell-based; procedure, shortened: as §1
[7] = system: HeLa; test: Induction of necrosis in human HeLa cells assessed as remaining metabolic activity after 30 mins by resazurin dye-based assay; assay type: functional; settings: 0.5 h, read-out: LC50 (the source's name)
Procedure, shortened: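 HeLa cells were exposed to increasing concentrations up to 400 µM for 30 min at 37 °C. Metabolic activity was then measured with a resazurin-based dye (PrestoBlue). LC50 is the concentration giving 50% loss of metabolic activity.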

[8] = system: Keratinocyte; test: Induction of proimflammatory activity in human primary epidermal keratinocytes assessed as IL-8 release after 6 hrs; assay type: functional, cell-based
Procedure, shortened: as §1, with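 “IL8” for “TNFα”, “plates or by HTRF.” for “plates.”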

[9] = Chemical stability of the compound in aqueous buffer with less than 30% organic solvent assessed as compound recovery at pH 7.4 measured over 16 hrs by HPLC analysis; assay type: physicochemical; settings: read-out: Drug recovery
Procedure, shortened: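 A DMSO stock was diluted into pre-heated (37 °C) aqueous buffer pH 7.4 to ≤30% v/v organic content. The solution was held at 37 °C in the HPLC autosampler and injected within 5 min, then repeatedly over 16 h. Recovery was taken from the decrease in compound peak area, with UV detection normally at 270 nm.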

Sequence of Protein kinase C delta type (Q05655 whole entry): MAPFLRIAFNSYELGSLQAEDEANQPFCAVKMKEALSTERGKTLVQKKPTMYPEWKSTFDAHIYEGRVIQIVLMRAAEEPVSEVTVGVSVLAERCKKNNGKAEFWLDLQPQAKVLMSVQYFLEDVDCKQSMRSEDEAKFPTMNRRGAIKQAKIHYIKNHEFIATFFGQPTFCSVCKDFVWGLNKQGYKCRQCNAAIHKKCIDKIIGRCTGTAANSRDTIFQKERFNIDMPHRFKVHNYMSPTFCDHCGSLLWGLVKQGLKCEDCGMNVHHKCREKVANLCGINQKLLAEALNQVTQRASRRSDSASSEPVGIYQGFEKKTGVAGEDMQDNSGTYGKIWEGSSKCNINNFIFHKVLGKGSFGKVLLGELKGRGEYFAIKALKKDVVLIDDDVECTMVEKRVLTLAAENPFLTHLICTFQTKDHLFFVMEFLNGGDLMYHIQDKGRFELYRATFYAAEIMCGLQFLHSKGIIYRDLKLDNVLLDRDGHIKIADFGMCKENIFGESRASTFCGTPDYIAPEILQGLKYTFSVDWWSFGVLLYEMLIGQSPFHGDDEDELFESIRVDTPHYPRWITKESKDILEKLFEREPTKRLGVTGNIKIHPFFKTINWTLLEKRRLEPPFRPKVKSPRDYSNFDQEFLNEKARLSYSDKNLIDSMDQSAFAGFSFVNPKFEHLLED

| Structure (SMILES) | Emax [1] | EC50 [2] | Emax [3] | Emax [4] | EC50 [5] | EC50 [6] | CC50 [7] | EC50 [8] | remaining at 16 h [9] |
| --- | --- | --- | --- | --- | --- | --- | --- | --- | --- |
| CC1=C[C@]23C(=O)[C@@H](C=C(CO)[C@@H](O)[C@]2(O)[C@H]1OC(=O)c1ccccc1)[C@H]1[C@@H](C[C@H]3C)C1(C)C | 60% | 6.1 nM | 54% | 110% | 6 nM |  |  |  |  |
| CNc1cccc(Cl)c1C(=O)O[C@H]1C(C)=C[C@]23C(=O)[C@@H](C=C(CO)[C@@H](O)[C@]12O)[C@H]1[C@@H](C[C@H]3C)C1(C)C | 97% |  | 105% | 124% | 21 nM | 21 nM | 145000 nM | 18 nM | > 95% |
| CNc1cccc(F)c1C(=O)O[C@H]1C(C)=C[C@]23C(=O)[C@@H](C=C(CO)[C@@H](O)[C@]12O)[C@H]1[C@@H](C[C@H]3C)C1(C)C | 174% |  | 145% | 123% | 9.3 nM | 4.1 nM | 152000 nM | 3 nM | 74% |
| CC1=C[C@]23C(=O)[C@@H](C=C(CO)[C@@H](O)[C@]2(O)[C@H]1OC(=O)c1c(C)cccc1NCc1ccccc1)[C@H]1[C@@H](C[C@H]3C)C1(C)C | 126% |  | 122% | 103% | 42 nM | 7.6 nM | 187000 nM | 3.8 nM | > 95% |
| COc1cccc(NCc2ccccc2)c1C(=O)O[C@H]1C(C)=C[C@]23C(=O)[C@@H](C=C(CO)[C@@H](O)[C@]12O)[C@H]1[C@@H](C[C@H]3C)C1(C)C | 120% |  | 117% | 112% | 23 nM | 19 nM | 400000 nM | 6.6 nM | > 95% |
| CC(=O)Nc1cccc(C)c1C(=O)O[C@H]1C(C)=C[C@]23C(=O)[C@@H](C=C(CO)[C@@H](O)[C@]12O)[C@H]1[C@@H](C[C@H]3C)C1(C)C | 92% | 988 nM | 92% | 113% | 538 nM | 632 nM |  | 534 nM | 82% |
| CC1=C[C@]23C(=O)[C@@H](C=C(CO)[C@@H](O)[C@]2(O)[C@H]1OCc1ccccc1)[C@H]1[C@@H](C[C@H]3C)C1(C)C |  | > 10000 nM | 58% |  | 4540 nM |  | 378000 nM | 4520 nM | > 95% |
| CC1=C[C@]23C(=O)[C@@H](C=C(CO)[C@@H](O)[C@]2(O)[C@H]1OC(=O)c1ccccc1C)[C@H]1[C@@H](C[C@H]3C)C1(C)C | 64% |  | 58% | 107% | 5.7 nM | 13 nM | 115000 nM | 15 nM | 73% |
| CC1=C[C@]23C(=O)[C@@H](C=C(CO)[C@@H](O)[C@]2(O)[C@H]1OC(=O)c1ccccc1C(C)C)[C@H]1[C@@H](C[C@H]3C)C1(C)C | 96% |  | 86% | 120% | 11 nM | 5.7 nM | 110000 nM | 4.4 nM | 70% |
| COc1ccccc1C(=O)O[C@H]1C(C)=C[C@]23C(=O)[C@@H](C=C(CO)[C@@H](O)[C@]12O)[C@H]1[C@@H](C[C@H]3C)C1(C)C | 100% | 25.7 nM | 100% | 107% | 6.8 nM | 38 nM | 220000 nM | 42 nM | 70% |
| CC1=C[C@]23C(=O)[C@@H](C=C(CO)[C@@H](O)[C@]2(O)[C@H]1OC(=O)c1ccccc1OC(C)C)[C@H]1[C@@H](C[C@H]3C)C1(C)C | 101% |  | 105% | 113% | 8.7 nM | 4 nM | 192000 nM | 2.7 nM | 65% |
| CC1=C[C@]23C(=O)[C@@H](C=C(CO)[C@@H](O)[C@]2(O)[C@H]1OC(=O)c1ccccc1N)[C@H]1[C@@H](C[C@H]3C)C1(C)C | 112% |  | 101% | 116% | 15 nM | 5.5 nM | 199000 nM | 3.4 nM | 58% |
| CC1=C[C@]23C(=O)[C@@H](C=C(CO)[C@@H](O)[C@]2(O)[C@H]1OC(=O)c1ccccc1NCc1ccccc1)[C@H]1[C@@H](C[C@H]3C)C1(C)C | 128% |  | 115% | 127% | 8.6 nM | 1.5 nM | 168000 nM | 1.2 nM | 65% |
| CCCCCCCCCCCCNc1ccccc1C(=O)O[C@H]1C(C)=C[C@]23C(=O)[C@@H](C=C(CO)[C@@H](O)[C@]12O)[C@H]1[C@@H](C[C@H]3C)C1(C)C | 150% |  | 111% | 78% | 25 nM | 14 nM | 400000 nM | 16 nM |  |
| CCCCCCCCCCCCCCCCNc1ccccc1C(=O)O[C@H]1C(C)=C[C@]23C(=O)[C@@H](C=C(CO)[C@@H](O)[C@]12O)[C@H]1[C@@H](C[C@H]3C)C1(C)C | 120% |  | 125% | 94% | 1340 nM | 200 nM |  | 61 nM | 90% |
| COc1cccc(OC)c1C(=O)O[C@H]1C(C)=C[C@]23C(=O)[C@@H](C=C(CO)[C@@H](O)[C@]12O)[C@H]1[C@@H](C[C@H]3C)C1(C)C | 113% | 156 nM | 107% | 116% | 84 nM | 57 nM | 400000 nM | 44 nM | > 95% |
| CC1=C[C@]23C(=O)[C@@H](C=C(CO)[C@@H](O)[C@]2(O)[C@H]1OC(=O)c1c(Cl)cccc1Cl)[C@H]1[C@@H](C[C@H]3C)C1(C)C | 42% | 19.8 nM | 45% | 123% | 21 nM | 278 nM | 59000 nM | 113 nM | > 95% |
| CC1=C[C@]23C(=O)[C@@H](C=C(CO)[C@@H](O)[C@]2(O)[C@H]1OC(=O)c1c(C)cccc1Cl)[C@H]1[C@@H](C[C@H]3C)C1(C)C | 52% |  | 52% | 130% | 6.6 nM | 54 nM | 126000 nM | 51 nM | > 95% |
| COc1cccc(N)c1C(=O)O[C@H]1C(C)=C[C@]23C(=O)[C@@H](C=C(CO)[C@@H](O)[C@]12O)[C@H]1[C@@H](C[C@H]3C)C1(C)C | 83% |  | 111% | 109% | 25 nM | 108 nM |  | 41 nM | > 95% |
| CC1=C[C@]23C(=O)[C@@H](C=C(CO)[C@@H](O)[C@]2(O)[C@H]1OC(=O)c1c(N)cccc1Cl)[C@H]1[C@@H](C[C@H]3C)C1(C)C | 108% |  | 104% | 161% | 7.1 nM | 28 nM | 185000 nM | 20 nM | 93% |
| CC1=C[C@]23C(=O)[C@@H](C=C(CO)[C@@H](O)[C@]2(O)[C@H]1OC(=O)c1c(N)cccc1F)[C@H]1[C@@H](C[C@H]3C)C1(C)C | 104% |  | 104% | 133% | 12 nM | 10 nM | 201000 nM | 8.6 nM | 66% |
| CNc1cccc(C)c1C(=O)O[C@H]1C(C)=C[C@]23C(=O)[C@@H](C=C(CO)[C@@H](O)[C@]12O)[C@H]1[C@@H](C[C@H]3C)C1(C)C | 143% |  | 127% | 136% | 46 nM | 16 nM | 105000 nM | 12 nM | > 95% |
| C/C=C(/C)C(=O)O[C@H]1C(C)=C[C@]23C(=O)[C@@H](C=C(CO)[C@@H](O)[C@]12O)[C@H]1[C@@H](C[C@H]3C)C1(C)C [INGENOL MEBUTATE] |  |  |  |  | 8.7 nM |  | 230000 nM |  |  |

From ChEMBL document CHEMBL3102768, “Synthesis, biological evaluation and SAR of 3-benzoates of ingenol for treatment of actinic keratosis and non-melanoma skin cancer” (Bioorg Med Chem Lett, 2014)
